Assays:
Assay type in all cases: functional
Enterococcus faecalis = test: Antibacterial activity evaluated against Enterococcus faecalis
Procedure, shortened: (§1)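 MIC against aerobic bacteria, measured at Bayer AG, by standard agar dilution or broth microdilution per NCCLS M7-A5 guidelines. MIC taken as lowest concentration visibly inhibiting growth after in vitro incubation, read when untreated culture growth becomes visible; expressed as log 1/C.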

Escherichia coli = test: Antibacterial activity was evaluated against Escherichia coli; procedure, shortened: as §1
Pseudomonas aeruginosa = test: Antibacterial activity was evaluated against Pseudomonas aeruginosa; procedure, shortened: as §1
Staphylococcus aureus = test: Antibacterial activity was evaluated against Staphylococcus aureus; procedure, shortened: as §1

Compound | Log 1/C (Enterococcus faecalis) | Log 1/C (Escherichia coli) | Log 1/C (Pseudomonas aeruginosa) | Log 1/C (Staphylococcus aureus)
CN1CCC[C@@H]2CN(c3c(F)cc4c(=O)c(C(=O)O)cn(C5CC5)c4c3Cl)C[C@@H]21 | 6.23 | 7.15 | 5.32 | 6.83
CC1=C(C)n2cc(C(=O)O)c(=O)c3c(F)c(F)c(N4CCN(C5CC5)CC4)c(c32)O1 | 4.12 | 4.12 | 3.51 | 4.42
O=C(O)c1cn(C(CF)CF)c2cc(N3C[C@@H]4CCCN[C@@H]4C3)c(F)cc2c1=O | 5.01 | 5.61 | 4.11 | 5.01
CN1CCN(c2c(F)cc3c(=O)c(C(=O)O)cn(CF)c3c2F)CC1 | 5.55 | 7.07 | 5.85 | 5.85
O=C(O)c1cn(C2CC2)c2cc(N3CCN(C(CO)(CO)CO)CC3)c(F)cc2c1=O | 4.13 | 5.34 | 3.53 | 4.74
O=C(O)c1cn2c3c(c(N4CCN(C5CC5)CC4)c(F)cc3c1=O)OC1=C2CCC1 | 4.75 | 4.15 | 3.54 | 4.75
COc1c(N2CC3=C(CN(C)CC3)C2)c(F)cc2c(=O)c(C(=O)O)cn(C3CC3)c12 | 6.52 | 6.84 | 5.32 | 6.84
C[C@H]1COc2c(N3C[C@H]4CCCN[C@H]4C3)c(F)cc3c(=O)c(C(=O)O)cn1c23 | 5.89 | 6.19 | 5.29 | 5.89
CN1CCN(c2cc3c(c(Cl)c2F)c(=O)c(C(=O)O)cn3C2CC2)CC1 | 5.88 | 7.1 | 5.28 | 6.48
O=C(O)c1cn(C2CC2)c2c(F)c(N3C[C@@H]4CCCN[C@@H]4C3)c(F)cc2c1=O | 6.84 | 8.02 | 6.23 | 7.44
O=C(O)c1cn(C2CCOCC2)c2cc(N3CCNCC3)c(F)cc2c1=O | 4.07 | 3.77 | 3.47 | 4.07
C=CCN1CCN(c2cc3c(cc2F)c(=O)c(C(=O)O)cn3C2CC2)CC1 | 5.61 | 6.82 | 5.31 | 6.21
O=C(O)c1cn(C2CC2)c2cc(N3CCN(c4ncccn4)CC3)c(F)cc2c1=O | 4.71 | 4.41 | 3.5 | 5.01
CSc1cc2c(=O)c(C(=O)O)cn(C3CC3)c2c(SC)c1SC | 3.76 | 4.36 | 3.46 | 4.96
O=C(O)c1cn(C2CC2)c2cc(N3C[C@H]4CCCN[C@H]4C3)c(F)cc2c1=O | 5.91 | 6.82 | 5.61 | 6.21
O=C(O)c1cn(C2CC2)c2cc(N3CCN(C4CC4)CC3)c(F)cc2c1=O | 5.57 | 7.08 | 4.67 | 6.17
CO/N=C/Cn1cc(C(=O)O)c(=O)c2cc(F)c(N3CCN(C)CC3)c(F)c21 | 3.49 | 5.29 | 4.39 | 4.39
CN1CCC[C@H]2CN(c3c(F)cc4c(=O)c(C(=O)O)cn(C5CC5)c4c3Cl)C[C@H]21 | 6.84 | 7.45 | 5.62 | 7.13

Compound | Log 1/C (Enterococcus faecalis) | Log 1/C (Escherichia coli) | Log 1/C (Pseudomonas aeruginosa) | Log 1/C (Staphylococcus aureus)
C#Cc1c(N2C[C@@H]3CCCN[C@@H]3C2)c(F)cc2c(=O)c(C(=O)O)cn(C3CC3)c12 | 7.7 | 7.7 | 5.9 | 7.7
O=C(O)c1cn(C2CC2)c2c([N+](=O)[O-])c(N3CCOCC3)c(F)cc2c1=O | 4.67 | 5.58 | 3.77 | 5.58
CN1Cc2csc3c(C(=O)O)c(=O)c4cc(F)c(N5CCNCC5)c1c4n23 | 6.49 | 7.11 | 5.89 | 6.81
O=C(O)c1cn(C2C[C@@H]2F)c2c(Cl)c(N3C[C@H]4CCCN[C@H]4C3)ccc2c1=O (some centres undefined) | 6.51 | 7.13 | 5.61 | 6.51
CN1CCN(c2c(F)cc3c(=O)c(C(=O)O)cn4c3c2OC(C(C)(C)C)=C4)CC1 | 4.14 | 4.44 | 3.53 | 3.84
O=C(O)c1cn(C2CC2)c2c(F)c(N3Cc4cccnc4C3)c(F)cc2c1=O | 7.73 | 6.53 | 5.02 | 7.44
C[C@H]1COc2c(N3C[C@@H]4CCCN[C@@H]4C3)c(F)cc3c(=O)c(C(=O)O)cn1c23 | 6.19 | 6.8 | 5.59 | 6.19
O=C(O)c1cn(C2CC2)c2cc(N3CCN(c4ccncc4)CC3)c(F)cc2c1=O | 4.71 | 5.91 | 3.5 | 5.61
CC(=O)N1CCC[C@H]2CN(c3c(F)cc4c(=O)c(C(=O)O)cn(C5CC5)c4c3Cl)C[C@H]21 | 5.65 | 5.35 | 3.84 | 5.95
O=C(O)c1cn(C2CC2)c2c(Cl)c(N3CCCCC3)c(F)cc2c1=O | 6.79 | 6.46 | 5.26 | 7.42
O=C(O)c1cn(C2CC2)c2c(F)c(N3C[C@@H]4OCCN[C@@H]4C3)c(F)c(Br)c2c1=O | 5.37 | 6.58 | 4.47 | 6.27
O=C(O)c1cn2c3c(c(N4CCNCC4)c(F)cc3c1=O)OC=C2COCc1ccccc1 | 4.15 | 3.55 | 3.55 | 4.15
O=C(O)c1cn(C2CC2)c2c(F)c(N3C4CCC3CC4)c(F)cc2c1=O | 5.26 | 5.86 | 4.35 | 5.86
CN1CCN(c2nc3c(cc2Cl)c(=O)c(C(=O)O)cn3C2CC2)CC1 | 4.35 | 6.77 | 4.96 | 4.96
CC1CN(c2c(F)cc3c(=O)c(C(=O)O)cn(C4CC4)c3c2Cl)CC(C)N1 (centres undefined) | 5.93 | 7.16 | 5.63 | 6.54
N[C@@]12C=CC=CC1CN(c1c(F)cc3c(=O)c(C(=O)O)cn([C@@H]4C[C@@H]4F)c3c1Cl)C2 (some centres undefined) | 7.16 | 8.06 | 6.56 | 8.06
CCOc1c(F)cc2c(=O)c(C(=O)O)cn(C(C)(C)CF)c2c1Cl | 4.05 | 4.35 | 3.45 | 4.95
CO/N=C/Cn1cc(C(=O)O)c(=O)c2cc(F)c(N3C[C@@H]4CCCN(C)[C@@H]4C3)c(F)c21 | 4.42 | 5.62 | 4.42 | 5.62
